Laboratory results reported in ChEMBL document CHEMBL4257543, “Structural optimization and antibacterial evaluation of rhodomyrtosone B analogues against MRSA strains” (Medchemcomm, 2018).
Values after ≈ are worked out from the molar mass of the structure shown. Active and inactive are the calls of the source. The calls are words filed in the database; no cut-off is given here.

Experiments:
Staphylococcus aureus [1] = experiment: Antibacterial activity against Staphylococcus aureus ATCC 6538 by micro dilution susceptibility test; type: functional
Procedure, shortened: (§1)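 Microbroth dilution MIC in Mueller–Hinton broth following CLSI guidelines, vancomycin as positive control; resazurin added as visible growth indicator. Assays run at least in triplicate.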

Staphylococcus aureus [2] = experiment: Antibacterial activity against methicillin-resistant Staphylococcus aureus JCSC 4788 by micro dilution susceptibility test; type: functional; procedure, shortened: as §1
[3] = tested on: Staphylococcus epidermidis; experiment: Antibacterial activity against Staphylococcus epidermidis ATCC 12228 by micro dilution susceptibility test; type: functional
Procedure, shortened: (§2)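 Microbroth dilution MIC in Mueller–Hinton broth following CLSI guidelines, with vancomycin as positive control; assays run at least in triplicate.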

Salmonella typhi = experiment: Antibacterial activity against Salmonella typhi CMCC 44102 by micro dilution susceptibility test; type: functional, Salmonella enterica subsp. enterica serovar Typhi; settings: Salmonella enterica; procedure, shortened: as §1
Staphylococcus aureus [4] = experiment: Induction of membrane disruption in methicillin-resistant Staphylococcus aureus JCSC 4788 assessed as increase in fluorescence intensity at 0.25 to 8 ug/ml measured after 3 hrs by SYTOX green dye based fluorescence assay; type: functional, organism-based
Procedure, shortened: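 Exponential-phase MRSA JCSC 4788 washed and set to OD620 0.4 in 0.85% NaCl, exposed to serial compound concentrations for 3 h, then 3 μM SYTOX Green for 20 min. Fluorescence read at ex 504/em 523 nm with melittin as positive control and vancomycin as comparator; mean ± SD, n = 3.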

Staphylococcus aureus [5] = experiment: Antibacterial activity against methicillin-resistant Staphylococcus aureus JCSC 4788 in Balb/c mouse skin infection model assessed as reduction in skin ulcer formation at 40 ug administered as single dose via intradermal route measured 3 to 8 days post-infection; type: functional, organism-based
Procedure, shortened: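 Female BALB/c mice (18–20 g) injected intradermally in abdominal skin with 0.1 mL of MRSA JCSC 4788 (1×10^8 CFU) mixed with a single 40 μg dose in DMSO; DMSO-vehicle controls. Body weight and lesion size recorded daily for 11 days, ulcers imaged at 3 and 8 days; n = 6, mean ± SD.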

Shigella dysenteriae = experiment: Antibacterial activity against Shigella dysenteriae CMCC 51252 by micro dilution susceptibility test; type: functional; procedure, shortened: as §1
Paenibacillus polymyxa [6] = experiment: Antibacterial activity against Bacillus polymyxa GIM 1.467 by micro dilution susceptibility test; type: functional; procedure, shortened: as §2
Enterococcus faecium = experiment: Antibacterial activity against vancomycin-resistant Enterococcus faecium by micro dilution susceptibility test; type: functional; procedure, shortened: as §1
Cutibacterium acnes = experiment: Antibacterial activity against Propionicibacterium acnes ATCC 6919 by micro dilution susceptibility test; type: functional
Procedure, shortened: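 Microbroth dilution MIC in Mueller–Hinton broth following CLSI guidelines; […]; resazurin added as visible growth indicator; vancomycin positive control; at least triplicate.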

Paenibacillus polymyxa [7] = experiment: Antibacterial activity against Bacillus polymyxa ATCC 842 by micro dilution susceptibility test; type: functional; procedure, shortened: as §2
Bacillus cereus = experiment: Antibacterial activity against Bacillus cereus ATCC 10876 by micro dilution susceptibility test; type: functional; procedure, shortened: as §2
Enterococcus faecalis = experiment: Antibacterial activity against Enterococcus faecalis ATCC 29212 by micro dilution susceptibility test; type: functional; procedure, shortened: as §2
Escherichia coli = experiment: Antibacterial activity against Escherichia coli ATCC 8739 by micro dilution susceptibility test; type: functional; procedure, shortened: as §2
Candida albicans = experiment: Antibacterial activity against Candida albicans ATCC 10231 by micro dilution susceptibility test; type: functional; procedure, shortened: as §2
Staphylococcus aureus [8] = experiment: Antibacterial activity against methicillin-resistant Staphylococcus aureus JCSC 4744 by micro dilution susceptibility test; type: functional; procedure, shortened: as §1
Staphylococcus aureus [9] = experiment: Antibacterial activity against Staphylococcus aureus ATCC 29213 by micro dilution susceptibility test; type: functional; procedure, shortened: as §1
Staphylococcus aureus [10] = experiment: Antibacterial activity against Staphylococcus aureus CMCC 26003 by micro dilution susceptibility test; type: functional; procedure, shortened: as §1
Staphylococcus aureus [11] = experiment: Antibacterial activity against methicillin-resistant Staphylococcus aureus 85/2082 by micro dilution susceptibility test; type: functional; procedure, shortened: as §1
Staphylococcus aureus [12] = experiment: Antibacterial activity against methicillin-resistant Staphylococcus aureus JCSC 4469 by micro dilution susceptibility test; type: functional; procedure, shortened: as §1
Staphylococcus aureus [13] = experiment: Antibacterial activity against methicillin-resistant Staphylococcus aureus N315 by micro dilution susceptibility test; type: functional; procedure, shortened: as §1
Staphylococcus aureus [14] = experiment: Antibacterial activity against methicillin-resistant Staphylococcus aureus JCSC 3063 by micro dilution susceptibility test; type: functional; procedure, shortened: as §1
Staphylococcus aureus [15] = experiment: Antibacterial activity against methicillin-resistant Staphylococcus aureus JCSC 2172 by micro dilution susceptibility test; type: functional; procedure, shortened: as §1
Staphylococcus aureus [16] = experiment: Antibacterial activity against methicillin-resistant Staphylococcus aureus NCTC 10442 by micro dilution susceptibility test; type: functional; procedure, shortened: as §1

## CC(C)CC1C2=C(Oc3c(C(=O)CCc4ccccc4)c(O)cc(O)c31)C(C)(C)C(=O)C(C)(C)C2=O (stereo not given)
Staphylococcus aureus [1]
  MIC: 2 µg/mL (≈ 4.08 µM)
Staphylococcus aureus [2]
  MIC: 2 µg/mL (≈ 4.08 µM)

## CC(C)CC1C2=C(Oc3c(C(=O)C4CCCC4)c(O)cc(O)c31)C(C)(C)C(=O)C(C)(C)C2=O (stereo not given)
Staphylococcus aureus [1]
  MIC: 4 µg/mL (≈ 8.8 µM)
Staphylococcus aureus [2]
  MIC: 4 µg/mL (≈ 8.8 µM)

## CC(C)CC1C2=C(Oc3c(C(=O)C(C)C)c(O)cc(O)c31)C(C)(C)C(=O)C(C)(C)C2=O (stereo not given)
Staphylococcus aureus [1]
  MIC: 4 µg/mL (≈ 9.33 µM)
Staphylococcus aureus [2]
  MIC: 4 µg/mL (≈ 9.33 µM)

## CN[C@H](CC(C)C)C(=O)N[C@H]1C(=O)N[C@@H](CC(N)=O)C(=O)N[C@H]2C(=O)N[C@H]3C(=O)N[C@H](C(=O)N[C@H](C(=O)O)c4cc(O)cc(O)c4-c4cc3ccc4O)[C@H](O)c3ccc(c(Cl)c3)Oc3cc2cc(c3O[C@@H]2O[C@H](CO)[C@@H](O)[C@H](O)[C@H]2O[C@H]2C[C@](C)(N)[C@H](O)[C@H](C)O2)Oc2ccc(cc2Cl)[C@H]1O [VANCOMYCIN]
[3]
  MIC: 0.5 µg/mL (≈ 0.345 µM)
Salmonella typhi
  MIC: > 32 µg/mL
Staphylococcus aureus [4]
  Activity: inactive
Staphylococcus aureus [5]
  Activity: Active
Shigella dysenteriae
  MIC: > 32 µg/mL
Paenibacillus polymyxa [6]
  MIC: > 32 µg/mL
Staphylococcus aureus [1]
  MIC: 0.5 to 1 µg/mL (≈ 0.345 to 0.69 µM)
Enterococcus faecium
  MIC: > 32 µg/mL
Cutibacterium acnes
  MIC: 0.5 µg/mL (≈ 0.345 µM)
Paenibacillus polymyxa [7]
  MIC: > 32 µg/mL
Bacillus cereus
  MIC: 0.5 µg/mL (≈ 0.345 µM)
Enterococcus faecalis
  MIC: 0.5 µg/mL (≈ 0.345 µM)
Escherichia coli
  MIC: > 32 µg/mL
Candida albicans
  MIC: > 32 µg/mL

## CCCCCCCCCC(=O)c1c(O)cc(O)c2c1OC1=C(C(=O)C(C)(C)C(=O)C1(C)C)C2CC(C)C (stereo not given)
Staphylococcus aureus [1]
  MIC: 0.5 µg/mL (≈ 0.975 µM)
Staphylococcus aureus [2]
  MIC: 0.5 µg/mL (≈ 0.975 µM)

## CC(C)CC1C2=C(Oc3c(C=O)c(O)cc(O)c31)C(C)(C)C(=O)C(C)(C)C2=O (stereo not given)
Staphylococcus aureus [1]
  MIC: 128 µg/mL (≈ 331 µM)
Staphylococcus aureus [2]
  MIC: 128 µg/mL (≈ 331 µM)

## CC[C@H](C)[C@H](NC(=O)CN)C(=O)NCC(=O)N[C@@H](C)C(=O)N[C@H](C(=O)N[C@@H](CC(C)C)C(=O)N[C@@H](CCCCN)C(=O)N[C@H](C(=O)N[C@@H](CC(C)C)C(=O)N[C@H](C(=O)N[C@H](C(=O)NCC(=O)N[C@@H](CC(C)C)C(=O)N1CCC[C@H]1C(=O)N[C@@H](C)C(=O)N[C@@H](CC(C)C)C(=O)N[C@H](C(=O)N[C@@H](CO)C(=O)N[C@@H](Cc1c[nH]c2ccccc12)C(=O)N[C@H](C(=O)N[C@@H](CCCCN)C(=O)N[C@@H](CCCNC(=N)N)C(=O)N[C@@H](CCCCN)C(=O)N[C@@H](CCCNC(=N)N)C(=O)N[C@@H](CCC(N)=O)C(=O)N[C@@H](CCC(N)=O)C(N)=O)[C@@H](C)CC)[C@@H](C)CC)[C@@H](C)O)[C@@H](C)O)C(C)C)C(C)C
Staphylococcus aureus [4]
  Activity: Active

## CC(C)CC(=O)c1c(O)cc(O)c2c1OC1=C(C(=O)C(C)(C)C(=O)C1(C)C)C2CC(C)C (stereo not given)
Staphylococcus aureus [8]
  MIC: 0.5 µg/mL (≈ 1.13 µM)
[3]
  MIC: 1 µg/mL (≈ 2.26 µM)
Staphylococcus aureus [9]
  MIC: 1 µg/mL (≈ 2.26 µM)
Salmonella typhi
  MIC: > 32 µg/mL
Shigella dysenteriae
  MIC: > 32 µg/mL
Staphylococcus aureus [10]
  MIC: 0.5 µg/mL (≈ 1.13 µM)
Paenibacillus polymyxa [6]
  MIC: > 32 µg/mL
Staphylococcus aureus [1]
  MIC: 0.5 to 1 µg/mL (≈ 1.13 to 2.26 µM)
Enterococcus faecium
  MIC: 2 µg/mL (≈ 4.52 µM)
Staphylococcus aureus [11]
  MIC: 1 µg/mL (≈ 2.26 µM)
Staphylococcus aureus [12]
  MIC: 0.5 µg/mL (≈ 1.13 µM)
Cutibacterium acnes
  MIC: 0.5 µg/mL (≈ 1.13 µM)
Staphylococcus aureus [13]
  MIC: 1 µg/mL (≈ 2.26 µM)
Paenibacillus polymyxa [7]
  MIC: > 32 µg/mL
Bacillus cereus
  MIC: 0.5 µg/mL (≈ 1.13 µM)
Enterococcus faecalis
  MIC: 1 µg/mL (≈ 2.26 µM)
Escherichia coli
  MIC: > 32 µg/mL
Staphylococcus aureus [14]
  MIC: 0.5 µg/mL (≈ 1.13 µM)
Staphylococcus aureus [15]
  MIC: 0.5 µg/mL (≈ 1.13 µM)
Candida albicans
  MIC: > 32 µg/mL
Staphylococcus aureus [2]
  MIC: 1 µg/mL (≈ 2.26 µM)
Staphylococcus aureus [16]
  MIC: 1 µg/mL (≈ 2.26 µM)

## CCCCCCCCCCCC(=O)c1c(O)cc(O)c2c1OC1=C(C(=O)C(C)(C)C(=O)C1(C)C)C2CC(C)C (stereo not given)
Staphylococcus aureus [1]
  MIC: 8 µg/mL (≈ 14.8 µM)
Staphylococcus aureus [2]
  MIC: 8 µg/mL (≈ 14.8 µM)

## CC(C)CC1C2=C(Oc3c(C(=O)C4CCC4)c(O)cc(O)c31)C(C)(C)C(=O)C(C)(C)C2=O (stereo not given)
Staphylococcus aureus [1]
  MIC: 4 µg/mL (≈ 9.08 µM)
Staphylococcus aureus [2]
  MIC: 8 µg/mL (≈ 18.2 µM)

## CCCCCCCCCCCCCCCC(=O)c1c(O)cc(O)c2c1OC1=C(C(=O)C(C)(C)C(=O)C1(C)C)C2CC(C)C (stereo not given)
Staphylococcus aureus [1]
  MIC: > 256 µg/mL
Staphylococcus aureus [2]
  MIC: > 256 µg/mL

## CC(C)CC1C2=C(Oc3c(C(=O)Cc4ccccc4)c(O)cc(O)c31)C(C)(C)C(=O)C(C)(C)C2=O (stereo not given)
Staphylococcus aureus [1]
  MIC: 4 µg/mL (≈ 8.39 µM)
Staphylococcus aureus [2]
  MIC: 4 µg/mL (≈ 8.39 µM)
